This is an account of results in ChEMBL document CHEMBL4145571, “Ajmaline, Oxindole, and Cytotoxic Macroline-Akuammiline Bisindole Alkaloids from Alstonia penangiana” (J Nat Prod, 2018).

A short description of assay [1]: Growth inhibition of human KB/S cells after 72 hrs by MTT assay. The assay is classed as functional. Summed up:
(§1)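 Values are mean ± SD from three independent experiments. For the KB/VJ300 line with vincristine, 0.1 μM vincristine was added alongside the test compound. The remaining method details come from earlier published procedures.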

Assay [2] has as its system KB/VJ300. Nature of the assay: Growth inhibition of human KB/VJ300 cells after 72 hrs by MTT assay. The class given is functional. As to conditions: KB/VJ300, 72 h. Summed up:
as §1
A general note: Tetrazolium assays rely on reduction of a dye to a coloured formazan, in cell work by metabolically active cells.

Assay [3] has as its system KB/VJ300. Nature of the assay: Growth inhibition of human KB/VJ300 cells after 72 hrs in presence of 0.1 uM of vincristine by MTT assay. The class given is functional. As to conditions: KB/VJ300, 72 h. The gist of the method:
as §1

A further assay deals with HCT-116. As to the kind of experiment: Growth inhibition of human HCT116 cells after 72 hrs by MTT assay. The conditions noted are these: HCT-116, 72 h. The assay is classed as functional, cell-based. The gist of the method: as §1
The next assay deals with MDA-MB-231. Nature of the assay: Growth inhibition of human MDA-MB-231 cells after 72 hrs by MTT assay. The class given is functional, cell-based. The conditions noted are these: MDA-MB-231, 72 h. Summed up: as §1
A further assay deals with MCF7. As to the kind of experiment: Growth inhibition of human MCF7 cells after 72 hrs by MTT assay. As to conditions: MCF7, 72 h. The assay is classed as functional, cell-based. Summed up: as §1
Another assay relates to A549. As to the kind of experiment: Growth inhibition of human A549 cells after 72 hrs by MTT assay. The class given is functional, cell-based. The conditions noted are these: A549, 72 h. The gist of the method: as §1
The next assay has as its system HT-29. As to the kind of experiment: Growth inhibition of human HT-29 cells after 72 hrs by MTT assay. The class given is functional, cell-based. The conditions noted are these: HT-29, 72 h. Summed up: as §1
The subject of another assay is PC-3. As to the kind of experiment: Growth inhibition of human PC3 cells after 72 hrs by MTT assay. The class given is functional, cell-based. The conditions noted are these: PC-3, 72 h. Summed up:
as §1

The next assay has as its system LNCaP. Nature of the assay: Growth inhibition of human LNCAP cells after 72 hrs by MTT assay. The class given is functional, cell-based. Summed up:
as §1

pIC50: −log10 of the molar value.

`CC[C@]1(O)C[C@H]2CN(CCc3c([nH]c4ccccc34)[C@@](C(=O)OC)(c3cc4c(cc3OC)N(C=O)[C@H]3[C@@](O)(C(=O)OC)[C@H](OC(C)=O)[C@]5(CC)C=CCN6CC[C@]43[C@@H]65)C2)C1` [VINCRISTINE]: the figures for the pIC50 (in [1]; with KB/VJ300 [2]) were 9.52 and 5.41, respectively.

`COc1ccc(CCN(C)CCCC(C#N)(c2ccc(OC)c(OC)c2)C(C)C)cc1OC` (stereo not drawn) [VERAPAMIL]: in the assay with KB/VJ300 [3], the pIC50 (as a rule, −log10 of the IC50, conventionally taken in molar units) was 7.00.

Consider `C/C=C1/CN2CC[C@@]34c5cc([C@@H](C)[C@H]6[C@@H]7C[C@H]8c9c(c%10ccccc%10n9C)C[C@@H]([C@@H]7CO[C@@H]6O)N8C)c(OC)cc5N(C)[C@H]3[C@@H]2C[C@H]1C4C(=O)OC` (stereo partly drawn), for which the pIC50 in assay [1] was 5.70; in the assay on HCT-116, 5.18; in the assay with MDA-MB-231, 5.28; in the assay on KB/VJ300 [2], below 5.00; with MCF7, 5.42; with A549, 5.08. Besides, the pIC50 was 6.15 in the assay on HT-29, below 5.00 in the assay on KB/VJ300 [3], below 5.00 with PC-3 and 5.16 in the assay on LNCaP.
